ChEMBL document CHEMBL3124834, “Development of tag-free photoprobes for studies aimed at identifying the target of novel Group A Streptococcus antivirulence agents” (Bioorg Med Chem Lett, 2014)

Legend:
Streptococcus pyogenes = assay: Growth inhibition of Streptococcus pyogenes UMAA2616 at 50 uM after 24 hrs relative to control; format: organism-based
[1] = biological target: T1, Streptokinase (Streptococcus pyogenes) (UniProt P96471); assay: Inhibition of Streptococcus pyogenes UMAA2616 streptokinase assessed as plasmin activity in human plasma at 5 uM after 24 hrs by colorimetric analysis relative to control
T1 sequence (whole entry): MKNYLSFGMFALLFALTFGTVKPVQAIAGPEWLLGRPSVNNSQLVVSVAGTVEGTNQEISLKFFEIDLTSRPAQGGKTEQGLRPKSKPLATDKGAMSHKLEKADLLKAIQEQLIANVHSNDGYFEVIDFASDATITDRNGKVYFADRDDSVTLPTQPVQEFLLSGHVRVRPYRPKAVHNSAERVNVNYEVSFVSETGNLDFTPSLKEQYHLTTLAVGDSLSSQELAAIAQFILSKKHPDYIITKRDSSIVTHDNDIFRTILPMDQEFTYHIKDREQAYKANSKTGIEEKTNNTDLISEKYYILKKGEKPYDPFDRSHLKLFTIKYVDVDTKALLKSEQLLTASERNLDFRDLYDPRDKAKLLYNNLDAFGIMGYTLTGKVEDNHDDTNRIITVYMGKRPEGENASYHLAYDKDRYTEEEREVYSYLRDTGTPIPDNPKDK
Method in brief: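 GAS cultures incubated 24 hours with 5 μM compound. Culture supernatant was mixed with human plasma, and the resulting plasmin activity was followed by turnover of a plasmin-specific chromogenic substrate, read as absorbance at 405 nm. Value is the activity of the treated culture divided by that of a DMSO-treated control culture, ± standard deviation.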

Streptokinase = biological target: T2, Streptokinase (Streptococcus pyogenes, UniProt P96471); assay: Inhibition of Streptococcus pyogenes UMAA2616 streptokinase assessed as plasmin activity in human plasma after 24 hrs by colorimetric analysis
T2 sequence (P96471 whole entry): T1 sequence (whole entry)
Method in brief: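 GAS culture grown 24 h with test compound (5 μM for ratio data); culture supernatant mixed with human plasma and resulting plasmin activity read as turnover of plasmin-specific chromogenic substrate at A405. Reported as SK activity relative to DMSO-treated control culture; IC50 taken as concentration giving 50% of maximal inhibition of SK expression; ± standard deviation.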

SMILES | T/C (Streptococcus pyogenes) | T/C [1] | IC50 (Streptokinase)
C#CCOCCOc1ccc2c(c1)CC(C)(C)c1c-2nc(SCCC2(C)N=N2)n(CC=C)c1=O | 1.01 | 0.71 | 
C#CCOc1ccc2c(c1)CC(C)(C)c1c-2nc(SCCC2(C)N=N2)n(CC=C)c1=O | 1.02 | 0.89 | 
C#CCSc1nc2c(c(=O)n1CC=C)C(C)(C)Cc1cc(OCCC3(C)N=N3)ccc1-2 | 0.96 | 1.07 | 
C#CCOCCSc1nc2c(c(=O)n1CC=C)C(C)(C)Cc1cc(OCCC3(C)N=N3)ccc1-2 | 1.07 | 0.49 | 330 nM
C#CCSc1nc2c(c(=O)n1CC=C)C(C)(C)Cc1cc(C(=O)c3ccccc3)ccc1-2 | 1.09 | 0.77 | 
C#CCOCCSc1nc2c(c(=O)n1CC=C)C(C)(C)Cc1ccc(N=[N+]=[N-])cc1-2 | 0.98 | 0.3 | 190 nM
C#CCOCCSc1nc2c(c(=O)n1CC=C)C(C)(C)Cc1cc(C(=O)c3ccccc3)ccc1-2 | 0.94 | 0.51 | 3800 nM
C=CCn1c(SCC)nc2c(c1=O)C(C)(C)Cc1ccc(OC)cc1-2 | 0.73 | 0.1 | 1300 nM
